Measurements published in ChEMBL document CHEMBL4837245, “Discovery of VU6028418: A Highly Selective and Orally Bioavailable M4 Muscarinic Acetylcholine Receptor Antagonist” (ACS Med Chem Lett, 2021).

Tests used:
Rattus norvegicus [1] = experiment: Effect on haloperidol-induced catalepsy in rat assessed as reduction in mean latency to withdraw at 3 mg/kg, po (reference value: 43.4 +/- 4.3 sec); format: functional
In short: (§1)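 Rat haloperidol-induced catalepsy model with oral test dosing at 0.3, 1 and 3 mg/kg alongside vehicle-treated controls. Read-out is latency to withdraw, also expressed as % reversal of catalepsy. Groups compared by ANOVA.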

Cytochrome P450 2C19 = Cytochrome P450 2C19 (Homo sapiens, UniProt P33261); experiment: Time dependent inhibition of CYP2C19 (unknown origin); format: ADME
Chain of Cytochrome P450 2C19 (P33261 whole entry): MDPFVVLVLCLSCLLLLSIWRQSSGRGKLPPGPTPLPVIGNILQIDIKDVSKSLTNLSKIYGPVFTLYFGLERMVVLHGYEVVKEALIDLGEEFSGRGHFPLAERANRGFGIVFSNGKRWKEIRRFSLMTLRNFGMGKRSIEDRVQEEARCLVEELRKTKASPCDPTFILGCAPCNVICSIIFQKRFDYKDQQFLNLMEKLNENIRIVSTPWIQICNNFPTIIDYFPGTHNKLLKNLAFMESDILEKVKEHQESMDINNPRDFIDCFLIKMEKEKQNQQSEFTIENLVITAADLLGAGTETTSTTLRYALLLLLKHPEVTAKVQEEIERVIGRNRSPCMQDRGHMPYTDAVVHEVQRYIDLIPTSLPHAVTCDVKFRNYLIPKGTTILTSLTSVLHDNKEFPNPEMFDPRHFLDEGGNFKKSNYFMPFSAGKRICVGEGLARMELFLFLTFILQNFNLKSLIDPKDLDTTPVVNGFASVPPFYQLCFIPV

[2] = Ratio of free drug concentration in brain to plasma of Sprague-Dawley rat at 1 mg/kg, iv; format: ADME, organism-based; details: read-out: K(p,uu,brain)
[3] = Oral bioavailability in Beagle dog at 3 mg/kg measured upto 24 hrs by LC-MS/MS analysis; format: ADME, organism-based, Canis lupus familiaris; details: in vivo
In short: (§2)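 Single iv and oral (suspension) dosing; iv/po doses 1/10 mg/kg in SD rat, 1/3 mg/kg in CD-1 mouse and beagle dog. Plasma PK parameters are means from two to three animals per species.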

[4] = AUC (0 to infinity) in Beagle dog at 3 mg/kg, po measured upto 24 hrs by LC-MS/MS analysis; format: ADME, organism-based, Canis lupus familiaris; parameters: route oral, dose 3 mg/kg, time <=24; details: in vivo; in short: as §2
[5] = molecular target: T1, Muscarinic acetylcholine receptor M4 (Homo sapiens, UniProt P08173); experiment: Antagonist activity at human muscarinic acetylcholine M4 receptor expressed in CHO cells assessed as inhibition of acetylcholine-induced calcium mobilization; format: functional, cell-based; details: read-out: IC50
T1 sequence (P08173 whole entry): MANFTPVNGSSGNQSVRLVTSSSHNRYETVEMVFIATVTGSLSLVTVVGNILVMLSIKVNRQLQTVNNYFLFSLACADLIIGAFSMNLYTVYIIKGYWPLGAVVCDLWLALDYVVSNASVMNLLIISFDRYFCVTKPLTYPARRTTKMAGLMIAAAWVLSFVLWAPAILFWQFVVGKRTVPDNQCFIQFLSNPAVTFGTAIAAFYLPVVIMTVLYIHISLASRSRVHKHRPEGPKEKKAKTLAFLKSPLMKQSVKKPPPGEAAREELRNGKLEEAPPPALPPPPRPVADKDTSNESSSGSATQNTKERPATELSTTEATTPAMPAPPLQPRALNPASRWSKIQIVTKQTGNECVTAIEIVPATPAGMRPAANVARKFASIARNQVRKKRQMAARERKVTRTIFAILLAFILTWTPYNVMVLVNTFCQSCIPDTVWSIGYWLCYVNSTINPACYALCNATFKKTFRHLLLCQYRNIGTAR

Rattus norvegicus [6] = experiment: Reversal of haloperidol-induced catalepsy in rat at 0.3 mg/kg, po relative to control; format: functional; in short: as §1
[7] = Cmax in CD-1 mouse at 3 mg/kg, po measured upto 24 hrs by LC-MS/MS analysis; format: ADME, organism-based; parameters: route oral, dose 3 mg/kg, time <=24; details: in vivo; in short: as §2
[8] = AUC (0 to infinity) in Sprague-Dawley rat at 10 mg/kg, po measured upto 24 hrs by LC-MS/MS analysis; format: ADME, organism-based; parameters: route oral, dose 10 mg/kg, time <=24; details: in vivo; in short: as §2
[9] = Oral bioavailability in CD-1 mouse at 3 mg/kg measured upto 24 hrs by LC-MS/MS analysis; format: ADME, organism-based; details: in vivo; in short: as §2
Rattus norvegicus [10] = experiment: Effect on haloperidol-induced catalepsy in rat assessed as reduction in mean latency to withdraw at 1 mg/kg, po (reference value: 43.4 +/- 4.3 sec); format: functional; in short: as §1
CYP2D6 = CYP2D6 (Homo sapiens, UniProt P10635); experiment: Inhibition of CYP2D6 in human liver microsomes using dextromethorphan as substrate preincubated for 15 mins followed by NADPH addition and measured after 8 mins by LC-MS/MS analysis; format: ADME; details: human, liver microsomes, probe dextromethorphan; time 23 min; read-out: INH
Chain of CYP2D6 (P10635 whole entry): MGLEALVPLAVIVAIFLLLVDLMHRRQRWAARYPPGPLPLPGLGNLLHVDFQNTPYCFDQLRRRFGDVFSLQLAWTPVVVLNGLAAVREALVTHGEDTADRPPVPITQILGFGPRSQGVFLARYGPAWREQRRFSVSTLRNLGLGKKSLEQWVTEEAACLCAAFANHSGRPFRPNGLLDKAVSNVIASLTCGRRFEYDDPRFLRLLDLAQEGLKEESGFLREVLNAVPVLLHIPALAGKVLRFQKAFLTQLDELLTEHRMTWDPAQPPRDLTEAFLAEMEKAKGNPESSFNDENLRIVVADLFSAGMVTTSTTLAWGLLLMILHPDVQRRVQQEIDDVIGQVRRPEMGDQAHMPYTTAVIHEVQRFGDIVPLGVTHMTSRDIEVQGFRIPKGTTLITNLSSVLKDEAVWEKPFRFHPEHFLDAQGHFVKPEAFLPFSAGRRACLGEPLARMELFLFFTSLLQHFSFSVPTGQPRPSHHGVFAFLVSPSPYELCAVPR
In short: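 Cocktail CYP450 inhibition assay run in human liver microsomes.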

Fc1cc(F)c(F)c(-c2ccc(N[C@H]3C[C@@H]4CN(CC5CCOCC5)C[C@@H]4C3)nn2)c1
Activity (Rattus norvegicus [1]): 15.1 s
IC50 (Cytochrome P450 2C19): > 100 µM
Kp uu [2]: 0.61
bioavailability [3]: 86%
AUC [4]: 1100 ng·h/mL
IC50 [5]: 0.0041 µM
Activity (Rattus norvegicus [6]): 26.2%
Cmax [7]: 181 ng/mL
AUC [8]: 30000 ng·h/mL
bioavailability [9]: ≥ 100%
Activity (Rattus norvegicus [10]): 21.3 s
IC50 at 8 min (CYP2D6): > 30 µM
